ChEMBL document CHEMBL1177643, “Synthesis, DNA-binding ability and anticancer activity of benzothiazole/benzoxazole-pyrrolo[2,1-c][1,4]benzodiazepine conjugates” (Bioorg Med Chem, 2010)

Key:
CAKI-1 = assay: Growth inhibition of human Caki1 cells after 48 hrs by sulforhodamine B assay; assay type: functional; settings: CAKI-1, 48 h
Procedure, shortened: (§1)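 Dose–response in each cell line over at least five concentrations at 10-fold dilutions, with 48 h continuous exposure and sulforhodamine B read-out.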

KM12 = assay: Growth inhibition of human KM12 cells after 48 hrs by sulforhodamine B assay; assay type: functional; settings: KM12, 48 h
Procedure, shortened: (§2)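 Panel of 60 human cancer cell lines; for each compound, dose–response curves per cell line measured at a minimum of five concentrations at 10-fold dilutions. Cells exposed continuously to drug for 48 h, and growth was read out by sulforhodamine B staining.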

Calf thymus DNA = assay: Binding affinity to calf thymus duplex-form DNA assessed as melting temperature at 1:5 compound/DNA ratio after 18 hrs; assay type: nucleic-acid assay; settings: Bos taurus
SK-MEL-5 = assay: Growth inhibition of human SK-MEL-5 cells after 48 hrs by sulforhodamine B assay; assay type: functional; settings: SK-MEL-5, 48 h; procedure, shortened: as §2
COLO 205 = assay: Growth inhibition of human COLO205 cells after 48 hrs by sulforhodamine B assay; assay type: functional; settings: COLO 205, 48 h; procedure, shortened: as §1
OVCAR-5 = assay: Growth inhibition of human OVCAR5 cells after 48 hrs by sulforhodamine B assay; assay type: functional; settings: OVCAR-5, 48 h; procedure, shortened: as §2
SF-268 = assay: Growth inhibition of human SF268 cells after 48 hrs by sulforhodamine B assay; assay type: functional; settings: SF-268, 48 h; procedure, shortened: as §2
LOX IMVI = assay: Growth inhibition of human LOXIMVI cells after 48 hrs by sulforhodamine B assay; assay type: functional; procedure, shortened: as §2
M14 = assay: Growth inhibition of human M14 cells after 48 hrs by sulforhodamine B assay; assay type: functional; settings: M14, 48 h; procedure, shortened: as §2
EKVX = assay: Growth inhibition of human EKVX cells after 48 hrs by sulforhodamine B assay; assay type: functional; procedure, shortened: as §1
DU-145 = assay: Growth inhibition of human DU145 cells after 48 hrs by sulforhodamine B assay; assay type: functional; settings: DU-145, 48 h; procedure, shortened: as §1
HOP-92 = assay: Growth inhibition of human HOP92 cells after 48 hrs by sulforhodamine B assay; assay type: functional; settings: HOP-92, 48 h; procedure, shortened: as §2
SNB-19 = assay: Growth inhibition of human SNB19 cells after 48 hrs by sulforhodamine B assay; assay type: functional; settings: SNB-19, 48 h; procedure, shortened: as §2
SK-MEL-28 = assay: Growth inhibition of human SK-MEL-28 cells after 48 hrs by sulforhodamine B assay; assay type: functional; settings: SK-MEL-28, 48 h; procedure, shortened: as §2
OVCAR-4 = assay: Growth inhibition of human OVCAR4 cells after 48 hrs by sulforhodamine B assay; assay type: functional; settings: OVCAR-4, 48 h; procedure, shortened: as §2
NCI-H322M = assay: Growth inhibition of human NCI-H322M cells after 48 hrs by sulforhodamine B assay; assay type: functional; procedure, shortened: as §2
UACC-257 = assay: Growth inhibition of human UACC257 cells after 48 hrs by sulforhodamine B assay; assay type: functional; settings: UACC-257, 48 h; procedure, shortened: as §2
UO-31 = assay: Growth inhibition of human UO31 cells after 48 hrs by sulforhodamine B assay; assay type: functional; settings: UO-31, 48 h; procedure, shortened: as §2
TK-10 = assay: Growth inhibition of human TK10 cells after 48 hrs by sulforhodamine B assay; assay type: functional; settings: TK-10, 48 h; procedure, shortened: as §2
HT-29 = assay: Growth inhibition of human HT-29 cells after 48 hrs by sulforhodamine B assay; assay type: functional; settings: HT-29, 48 h; procedure, shortened: as §2
A549 = assay: Growth inhibition of human A549 cells after 48 hrs by sulforhodamine B assay; assay type: functional; settings: A549, 48 h; procedure, shortened: as §1
HL-60 = assay: Growth inhibition of human HL-60(TB) cells after 48 hrs by sulforhodamine B assay; assay type: functional; settings: HL-60, 48 h; procedure, shortened: as §2
SNB-75 = assay: Growth inhibition of human SNB75 cells after 48 hrs by sulforhodamine B assay; assay type: functional; settings: SNB-75, 48 h; procedure, shortened: as §2
NCI-H23 = assay: Growth inhibition of human NCI-H23 cells after 48 hrs by sulforhodamine B assay; assay type: functional; settings: NCI-H23, 48 h; procedure, shortened: as §2
NCI-H522 = assay: Growth inhibition of human NCI-H522 cells after 48 hrs by sulforhodamine B assay; assay type: functional; settings: NCI-H522, 48 h; procedure, shortened: as §2
UACC-62 = assay: Growth inhibition of human UACC62 cells after 48 hrs by sulforhodamine B assay; assay type: functional; settings: UACC-62, 48 h; procedure, shortened: as §2
IGROV-1 = assay: Growth inhibition of human IGROV1 cells after 48 hrs by sulforhodamine B assay; assay type: functional; settings: IGROV-1, 48 h; procedure, shortened: as §2
BT-549 = assay: Growth inhibition of human BT549 cells after 48 hrs by sulforhodamine B assay; assay type: functional; settings: BT-549, 48 h; procedure, shortened: as §1
SR = assay: Growth inhibition of human SR cells after 48 hrs by sulforhodamine B assay; assay type: functional; procedure, shortened: as §2
MCF7 = assay: Growth inhibition of human MCF7 cells after 48 hrs by sulforhodamine B assay; assay type: functional; settings: MCF7, 48 h; procedure, shortened: as §2
PC-3 = assay: Growth inhibition of human PC3 cells after 48 hrs by sulforhodamine B assay; assay type: functional; settings: PC-3, 48 h; procedure, shortened: as §2
HCT-15 = assay: Growth inhibition of human HCT15 cells after 48 hrs by sulforhodamine B assay; assay type: functional; settings: HCT-15, 48 h; procedure, shortened: as §2
SW-620 = assay: Growth inhibition of human SW620 cells after 48 hrs by sulforhodamine B assay; assay type: functional; settings: SW-620, 48 h; procedure, shortened: as §2
[1] = Growth inhibition of human […] cells after 48 hrs by sulforhodamine B assay; assay type: functional; procedure, shortened: as §2
OVCAR-8 = assay: Growth inhibition of human OVCAR8 cells after 48 hrs by sulforhodamine B assay; assay type: functional; settings: OVCAR-8, 48 h; procedure, shortened: as §2
SF-295 = assay: Growth inhibition of human SF295 cells after 48 hrs by sulforhodamine B assay; assay type: functional; settings: SF-295, 48 h; procedure, shortened: as §2
T47D = assay: Growth inhibition of human T47D cells after 48 hrs by sulforhodamine B assay; assay type: functional; procedure, shortened: as §2
MDA-MB-435 = assay: Growth inhibition of human MDA-MB-435 cells after 48 hrs by sulforhodamine B assay; assay type: functional; settings: MDA-MB-435, 48 h; procedure, shortened: as §2
HCC 2998 = assay: Growth inhibition of human HCC2998 cells after 48 hrs by sulforhodamine B assay; assay type: functional; settings: HCC 2998, 48 h; procedure, shortened: as §2
NCI/ADR-RES = assay: Growth inhibition of human NCI/ADR-RES cells after 48 hrs by sulforhodamine B assay; assay type: functional; procedure, shortened: as §2
RXF 393 = assay: Growth inhibition of human RXF393 cells after 48 hrs by sulforhodamine B assay; assay type: functional; settings: RXF 393, 48 h; procedure, shortened: as §2
A498 = assay: Growth inhibition of human A498 cells after 48 hrs by sulforhodamine B assay; assay type: functional; settings: A498, 48 h; procedure, shortened: as §1
U-251 = assay: Growth inhibition of human U251 cells after 48 hrs by sulforhodamine B assay; assay type: functional; settings: U-251, 48 h; procedure, shortened: as §2
SK-OV-3 = assay: Growth inhibition of human SKOV3 cells after 48 hrs by sulforhodamine B assay; assay type: functional; settings: SK-OV-3, 48 h; procedure, shortened: as §2
K562 = assay: Growth inhibition of human K562 cells after 48 hrs by sulforhodamine B assay; assay type: functional; settings: K562, 48 h; procedure, shortened: as §2
HOP-62 = assay: Growth inhibition of human HOP62 cells after 48 hrs by sulforhodamine B assay; assay type: functional; settings: HOP-62, 48 h; procedure, shortened: as §2
HCT-116 = assay: Growth inhibition of human HCT116 cells after 48 hrs by sulforhodamine B assay; assay type: functional; settings: HCT-116, 48 h; procedure, shortened: as §2
SK-MEL-2 = assay: Growth inhibition of human SK-MEL-2 cells after 48 hrs by sulforhodamine B assay; assay type: functional; settings: SK-MEL-2, 48 h; procedure, shortened: as §2
786-0 = assay: Growth inhibition of human 786-0 cells after 48 hrs by sulforhodamine B assay; assay type: functional; settings: 786-0, 48 h; procedure, shortened: as §1
ACHN = assay: Growth inhibition of human ACHN cells after 48 hrs by sulforhodamine B assay; assay type: functional; procedure, shortened: as §1
NCI-H226 = assay: Growth inhibition of human NCI-H226 cells after 48 hrs by sulforhodamine B assay; assay type: functional; settings: NCI-H226, 48 h; procedure, shortened: as §2
Hs-578T = assay: Growth inhibition of human Hs 578T cells after 48 hrs by sulforhodamine B assay; assay type: functional; procedure, shortened: as §2
NCI-H460 = assay: Growth inhibition of human NCI-H460 cells after 48 hrs by sulforhodamine B assay; assay type: functional; settings: NCI-H460, 48 h; procedure, shortened: as §2
MDA-MB-231 = assay: Growth inhibition of human MDA-MB-231 cells after 48 hrs by sulforhodamine B assay; assay type: functional; settings: MDA-MB-231, 48 h; procedure, shortened: as §2
SN12C = assay: Growth inhibition of human SN12C cells after 48 hrs by sulforhodamine B assay; assay type: functional; procedure, shortened: as §2
OVCAR-3 = assay: Growth inhibition of human OVCAR-3 cells after 48 hrs by sulforhodamine B assay; assay type: functional; settings: OVCAR-3, 48 h; procedure, shortened: as §2
MOLT-4 = assay: Growth inhibition of human MOLT4 cells after 48 hrs by sulforhodamine B assay; assay type: functional; settings: MOLT-4, 48 h; procedure, shortened: as §2
Malme-3M = assay: Growth inhibition of human MALME-3M cells after 48 hrs by sulforhodamine B assay; assay type: functional; procedure, shortened: as §2
SF-539 = assay: Growth inhibition of human SF539 cells after 48 hrs by sulforhodamine B assay; assay type: functional; settings: SF-539, 48 h; procedure, shortened: as §2
CCRF-CEM = assay: Growth inhibition of human CCRF-CEM cells after 48 hrs by sulforhodamine B assay; assay type: functional; procedure, shortened: as §1

`COc1cc2c(cc1OCCCCOc1ccc(-c3nc4ccccc4s3)cc1)N=C[C@@H]1CCCN1C2=O` gave a GI50 (CAKI-1) of 0.355 µM, a GI50 (KM12) of 0.55 µM and a ΔTm (Calf thymus DNA) of 0.5 °C. It also gave a GI50 (SK-MEL-5) of 0.347 µM, a GI50 (COLO 205) of 0.339 µM and a GI50 (OVCAR-5) of 0.331 µM. The GI50 (SF-268) was 0.661 µM, the GI50 (LOX IMVI) was 0.407 µM and the GI50 (M14) was 0.537 µM. It also gave a GI50 (EKVX) of 1.26 µM, a GI50 (DU-145) of 0.269 µM and a GI50 (HOP-92) of 0.178 µM. It also gave a GI50 (SNB-19) of 1.51 µM, a GI50 (SK-MEL-28) of 2.14 µM and a GI50 (OVCAR-4) of 1.15 µM. It also gave a GI50 (NCI-H322M) of 2.19 µM, a GI50 (UACC-257) of 2.19 µM and a GI50 (UO-31) of 0.661 µM. It also gave a GI50 (TK-10) of 0.479 µM, a GI50 (HT-29) of 0.38 µM and a GI50 (A549) of 2.63 µM. For the same compound, the GI50 (HL-60) was 0.38 µM, the GI50 (SNB-75) was 1.07 µM and the GI50 (NCI-H23) was 0.741 µM. The GI50 (NCI-H522) was 0.324 µM, the GI50 (UACC-62) was 0.794 µM and the GI50 (IGROV-1) was 2.4 µM. For the same compound, the GI50 (BT-549) was 0.182 µM, the GI50 (SR) was 0.0219 µM and the GI50 (MCF7) was 0.324 µM. The GI50 (PC-3) was 0.295 µM, the GI50 (HCT-15) was 0.646 µM and the GI50 (SW-620) was 0.427 µM. For the same compound, the GI50 [1] was 0.214 µM, the GI50 (OVCAR-8) was 0.759 µM and the GI50 (SF-295) was 0.676 µM. For the same compound, the GI50 (T47D) was 0.219 µM, the GI50 (MDA-MB-435) was 0.447 µM and the GI50 (HCC 2998) was 0.363 µM. The GI50 (NCI/ADR-RES) was 1.15 µM, the GI50 (RXF 393) was 0.191 µM and the GI50 (A498) was 2.04 µM. It also gave a GI50 (U-251) of 0.229 µM, a GI50 (SK-OV-3) of 1.23 µM and a GI50 (K562) of 0.355 µM. For the same compound, the GI50 (HOP-62) was 0.407 µM, the GI50 (HCT-116) was 0.295 µM and the GI50 (SK-MEL-2) was 0.389 µM. It also gave a GI50 (786-0) of 0.214 µM, a GI50 (ACHN) of 0.363 µM and a GI50 (NCI-H226) of 1.45 µM. The GI50 (Hs-578T) was 0.501 µM, the GI50 (NCI-H460) was 0.407 µM and the GI50 (MDA-MB-231) was 0.269 µM. For the same compound, the GI50 (SN12C) was 0.631 µM, the GI50 (OVCAR-3) was 0.38 µM and the GI50 (MOLT-4) was 0.234 µM. For the same compound, the GI50 (Malme-3M) was 1.26 µM, the GI50 (SF-539) was 0.347 µM and the GI50 (CCRF-CEM) was 0.282 µM.
Compound `COc1cc2c(cc1OCCCCCOc1ccc(-c3nc4ccccc4o3)cc1)N=C[C@@H]1CCCN1C2=O` has a ΔTm (Calf thymus DNA) of 4.3 °C.
